These results are taken from ChEMBL document CHEMBL1148321, “New series of morpholine and 1,4-oxazepane derivatives as dopamine D4 receptor ligands: synthesis and 3D-QSAR model” (J Med Chem, 2004).

SMILES strings stand for the structures. Calls of active or inactive are those of the source. No cut-off for these calls is given here.

The target in assay [1] is T1, D(4) dopamine receptor (Homo sapiens, UniProt P21917).
T1 sequence (P21917 whole entry): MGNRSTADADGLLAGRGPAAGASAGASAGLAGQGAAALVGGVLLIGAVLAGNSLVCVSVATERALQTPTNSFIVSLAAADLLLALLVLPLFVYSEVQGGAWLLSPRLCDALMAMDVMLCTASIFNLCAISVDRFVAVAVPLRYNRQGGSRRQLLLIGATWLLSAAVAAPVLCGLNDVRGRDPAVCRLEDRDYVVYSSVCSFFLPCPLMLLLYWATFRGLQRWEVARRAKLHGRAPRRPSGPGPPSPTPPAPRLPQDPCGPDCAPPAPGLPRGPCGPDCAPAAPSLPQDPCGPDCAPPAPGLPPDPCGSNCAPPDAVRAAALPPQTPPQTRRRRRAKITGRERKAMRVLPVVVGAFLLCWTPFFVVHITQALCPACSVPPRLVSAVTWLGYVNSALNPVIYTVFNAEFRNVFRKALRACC
Kind of assay: In vitro ability of compound to inhibit binding of [3H]spiperone to human Dopamine receptor D4.

The target in assay [2] is D(2) dopamine receptor (Homo sapiens) (UniProt P14416). The assay can be described thus: Compound was tested for its affinity towards human Dopamine receptor D2 at 10 uM; No affinity was observed.
Chain of D(2) dopamine receptor (Homo sapiens) (P14416 whole entry): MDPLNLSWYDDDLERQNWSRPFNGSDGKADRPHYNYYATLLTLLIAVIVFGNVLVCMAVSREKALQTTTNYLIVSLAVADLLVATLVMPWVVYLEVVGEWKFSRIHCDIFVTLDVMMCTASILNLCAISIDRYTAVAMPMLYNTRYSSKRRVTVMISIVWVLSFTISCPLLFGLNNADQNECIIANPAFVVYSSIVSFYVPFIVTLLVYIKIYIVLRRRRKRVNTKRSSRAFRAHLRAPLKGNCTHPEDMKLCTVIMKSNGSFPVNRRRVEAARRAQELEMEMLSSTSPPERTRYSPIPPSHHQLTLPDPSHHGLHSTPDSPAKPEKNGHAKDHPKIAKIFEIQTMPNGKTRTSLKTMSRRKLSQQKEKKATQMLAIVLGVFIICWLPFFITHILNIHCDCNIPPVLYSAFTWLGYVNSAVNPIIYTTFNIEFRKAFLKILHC
Assay [3] concerns the target T1, D(4) dopamine receptor. Kind of assay: In vitro ability to inhibit binding of [3H]spiperone to human recombinant Dopamine receptor D4.2 expressed on CHO cells. The assay is classed as cell-based. The essentials: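 Frozen membranes from CHO cells transfected with human D4.2, stored at -80 C, were thawed and diluted in 50 mM Tris-HCl pH 7.4 with 120 mM NaCl, 5 mM KCl, 5 mM MgCl2 and 1 mM EDTA. They were incubated with [3H]spiperone (0.5 nM final) for 60 min at 25 C, with haloperidol defining nonspecific binding. Samples were filtered on PEI-presoaked GF/C filters, washed with cold Tris/NaCl, and counted by scintillation.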

Molecule `COc1ccc([N+](=O)[O-])cc1OCC1CN(Cc2ccc(Cl)cc2)CCCO1` (stereo unspecified) registered a Ki at D(4) dopamine receptor [1] of 400 nM. Besides, the result in assay [2] was inactive.

On D(4) dopamine receptor [1], `CCOc1ccccc1OCC1CN(Cc2ccc(Cl)cc2Cl)CCO1` (stereo unspecified) had a Ki of 290 nM. For the same molecule, the result in assay [2] was inactive. In the same order, the values of `CCOc1cc(Cl)ccc1OCC1CN(Cc2ccc(Cl)cc2)CCCO1` (stereo unspecified) are 7 nM and “inactive”. Regarding `COCCOc1ccccc1OCC1CN(Cc2ccc(Cl)cc2)CCO1` (stereo unspecified), the inhibitory constant (Ki) at D(4) dopamine receptor [1] came to 52 nM. Moreover, in assay [2], the outcome was inactive. In the same order, the values of `COc1ccc(Cl)cc1NCC1CN(Cc2ccc(Cl)cc2)CCO1` (stereo unspecified) are 4.5 nM and “inactive”. With `COc1cc(Cl)ccc1OC[C@H]1CN(Cc2ccc(Cl)cc2)CCO1`, the affinity at D(4) dopamine receptor [1], expressed as Ki, was 1600 nM. Further, the result in assay [2] was inactive. Consider `CCOc1ccccc1OCC1CN(Cc2ccc(Cl)cc2)CCO1` (stereo unspecified), for which the affinity on D(4) dopamine receptor [1], expressed as Ki, was 13 nM. Further, the result in assay [2] was inactive. On the same counts, the results for `COc1ccc(Cl)cc1OCC1CN(Cc2ccccc2)CCO1` (stereo unspecified) are 70 nM and “inactive”. Consider `Cc1ncccc1OCC1CN(Cc2ccc(Cl)cc2)CCCO1` (stereo unspecified), for which affinity at D(4) dopamine receptor [1] was put at a Ki of 83 nM. In assay [2], the outcome was inactive. On the same counts, the results for `COc1ccccc1OCC1CN(Cc2cccc(Cl)c2)CCO1` (stereo unspecified) are 650 nM and “inactive”. In the same order, the values of `CCOc1cc(C#N)ccc1OCC1CN(Cc2ccc(Cl)cc2)CCO1` (stereo unspecified) are 40 nM and “inactive”.

For `COc1ccccc1OCC1CN(Cc2ccccc2)CCO1` (stereo unspecified), at D(4) dopamine receptor [3], the inhibitory constant (Ki) was determined as 850 nM. Further, the outcome in assay [2] was inactive. Take `COc1cc(Cl)cc(OCC2CN(Cc3ccccc3)CCO2)c1` (stereo unspecified): the result in assay [2] was inactive. On to `COc1cc(I)ccc1OCC1CN(Cc2ccccc2)CCO1` (stereo unspecified), for which, at D(4) dopamine receptor [1], the Ki turned out to be 430 nM. Further, the result in assay [2] was inactive. With `COc1cc(C(=O)NC2CC2)c(Cl)cc1OCC1CN(Cc2ccc(Cl)cc2)CCO1` (stereo unspecified), at D(4) dopamine receptor [1], the affinity corresponds to a Ki of 150 nM. Moreover, the outcome in assay [2] was inactive.

`CCOc1ccccc1OCC1CN(Cc2ccc(F)cc2)CCO1` (stereo unspecified) came in with a Ki at D(4) dopamine receptor [1] of 180 nM. Besides, the result in assay [2] was inactive. For `COc1ccccc1SCC1CN(Cc2ccc(Cl)cc2)CCO1` (stereo unspecified), the inhibition constant (Ki) at D(4) dopamine receptor [1] was found to be 61 nM. Further, the outcome in assay [2] was inactive.

At D(4) dopamine receptor [1], `CCOc1cc(Cl)ccc1OCC1CN(Cc2ccc(Cl)cc2)CCO1` (stereo unspecified) gave a Ki of 13 nM. Also, in assay [2], the result was inactive. In the same order, the values of `COc1ccccc1/C=C/C1CN(Cc2ccc(Cl)cc2)CCO1` (stereo unspecified) are 200 nM and “inactive”.

With `COc1ccc(F)cc1OCC1CN(Cc2ccc(Cl)cc2)CCO1` (stereo unspecified), the inhibition constant (Ki) on D(4) dopamine receptor [1] worked out at 30 nM. Moreover, the outcome in assay [2] was inactive. On the same counts, the results for `CCOc1ccccc1OCC1CN(Cc2ccc([N+](=O)[O-])cc2)CCO1` (stereo unspecified) are 35 nM and “inactive”. On the same counts, the results for `CCOc1ccccc1OCC1CN(Cc2ccc(Cl)cc2)CCCO1` (stereo unspecified) are 4.9 nM and “inactive”. With `COc1ccccc1OCC1CN(Cc2ccc(C(F)(F)F)cc2)CCO1` (stereo unspecified), the inhibitory constant (Ki) at D(4) dopamine receptor [1] turned out to be 61 nM. Further, the outcome in assay [2] was inactive.

Molecule `COc1ccccc1CCC1CN(Cc2ccc(Cl)cc2)CCO1` (stereo unspecified) gave a Ki at D(4) dopamine receptor [1] of 29 nM. The result in assay [2] was inactive.

For the molecule `CC(C)Oc1ccccc1OCC1CN(Cc2ccc(Cl)cc2)CCO1` (stereo unspecified), the affinity on D(4) dopamine receptor [1], expressed as Ki, was 46 nM. In addition, the outcome in assay [2] was inactive. On the same counts, the results for `Oc1cc(Cl)ccc1NCC1CN(Cc2ccc(Cl)cc2)CCO1` (stereo unspecified) are 5.4 nM and “inactive”.

For the molecule `COc1ccc([N+](=O)[O-])cc1OCC1CN(Cc2ccc(Cl)cc2)CCO1` (stereo unspecified), the inhibition constant (Ki) at D(4) dopamine receptor [1] stood at 23 nM. Moreover, in assay [2], the result was inactive.

In turn, `Clc1ccc(CN2CCOC(COc3ccc(Cl)c4cccnc34)C2)cc1` (stereo unspecified) gave an inhibition constant (Ki) at D(4) dopamine receptor [1] of 40 nM. Also, the result in assay [2] was inactive. In the same order, the values of `COc1cc(Cl)ccc1OC[C@@H]1CN(Cc2ccc(Cl)cc2)CCO1` are 2.8 nM and “inactive”. On the same counts, the results for `CCCc1ccccc1OCC1CN(Cc2ccc(Cl)cc2)CCO1` (stereo unspecified) are 32 nM and “inactive”.

Molecule `CCOc1ccc(Cl)cc1OCC1CN(Cc2ccc(Cl)cc2)CCCO1` (stereo unspecified) displayed a Ki on D(4) dopamine receptor [1] of 9.3 nM. Moreover, in assay [2], the result was inactive.

Molecule `COc1ccccc1OCC1CN(Cc2ccc(Cl)c(Cl)c2)CCO1` (stereo unspecified) returned a Ki on D(4) dopamine receptor [1] of 32 nM. Moreover, the result in assay [2] was inactive. In the same order, the values of `COc1cccc(OCC2CN(Cc3ccc(Cl)cc3)CCO2)c1OC` (stereo unspecified) are 1000 nM and “inactive”. In the same order, the values of `COc1cc(Cl)ccc1OCC1CN(Cc2ccc(Cl)cc2)CCO1` (racemic) are 4.4 nM and “inactive”. In the same order, the values of `CCOc1ccc(Cl)cc1OCC1CN(Cc2ccc(Cl)cc2)CCO1` (stereo unspecified) are 2.9 nM and “inactive”. As for `COc1cc(Cl)ccc1OCC1CN(Cc2ccc(Br)cc2)CCCO1` (stereo unspecified), at D(4) dopamine receptor [1], the inhibition constant (Ki) was determined as 2 nM. For the same molecule, in assay [2], the outcome was inactive. As to `COc1ccc(N)cc1OCC1CN(Cc2ccc(Cl)cc2)CCO1` (stereo unspecified), the Ki at D(4) dopamine receptor [1] was determined as 100 nM. The result in assay [2] was inactive. As for `COc1ccccc1OCC1CN(Cc2ccc(Cl)cc2)CCO1` (stereo unspecified), on D(4) dopamine receptor [1], the Ki is 32 nM. Also, the result in assay [2] was inactive. Regarding `CCOc1cc(I)ccc1OCC1CN(Cc2ccc(Cl)cc2)CCO1` (stereo unspecified), affinity at D(4) dopamine receptor [1] was put at a Ki of 24 nM. Also, the outcome in assay [2] was inactive. For `COc1ccc(C(F)(F)F)cc1OCC1CN(Cc2ccc(Cl)cc2)CCO1` (stereo unspecified), at D(4) dopamine receptor [1], the Ki amounted to 250 nM. The result in assay [2] was inactive. In the same order, the values of `CC(=O)c1ccc(Cl)cc1OCC1CN(Cc2ccc(Cl)cc2)CCCO1` (stereo unspecified) are 5.5 nM and “inactive”.
